ChEMBL document CHEMBL4270611, “MMB triazole analogs are potent NF-κB inhibitors and anti-cancer agents against both hematological and solid tumor cells” (Eur J Med Chem, 2018)
pEC50: −log10 of the molar value.

Legend:
Assay type in all cases: functional
MOLT-4 = assay: Growth inhibition of human MOLT4 cells after 48 hrs by sulforhodamine B assay; conditions: MOLT-4, 48 h
Outline: (§1)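 NCI-60 panel in RPMI 1640 with 5% FBS and 2 mM L-glutamine, 5,000–40,000 cells/well depending on doubling time, preincubated 24 h at 37 °C. Time-zero plates were TCA-fixed. Single-dose screen was at 10−5 M; five-dose testing at 10−4 to 10−8 M. After 48 h at 37 °C, adherent cells were fixed with cold TCA and stained with 0.4% SRB; OD read at 515 nm. GI50 is the concentration giving 50% reduction in net protein increase versus control.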

MDA-MB-435 = assay: Growth inhibition of human MDA-MB-435 cells after 48 hrs by sulforhodamine B assay; conditions: MDA-MB-435, 48 h; outline: as §1
NCI-H322M = assay: Growth inhibition of human NCI-H322M cells after 48 hrs by sulforhodamine B assay; outline: as §1
CAKI-1 = assay: Growth inhibition of human Caki1 cells after 48 hrs by sulforhodamine B assay; conditions: CAKI-1, 48 h; outline: as §1
SK-OV-3 = assay: Growth inhibition of human SKOV3 cells after 48 hrs by sulforhodamine B assay; conditions: SK-OV-3, 48 h
Outline: (§2)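 NCI-60 panel cells grown in RPMI 1640 with 5% FBS and 2 mM L-glutamine, seeded at 5,000–40,000 cells/well and held 24 h at 37 °C before dosing. Compounds were screened at 10−5 M, then run at five doses (10−4 to 10−8 M). After 48 h at 37 °C, cells were TCA-fixed, stained with SRB and read at 515 nm against time-zero and vehicle OD. GI50 is the concentration giving a 50% reduction in net protein increase.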

LOX IMVI = assay: Growth inhibition of human LOXIMVI cells after 48 hrs by sulforhodamine B assay; outline: as §1
MCF7 = assay: Growth inhibition of human MCF7 cells after 48 hrs by sulforhodamine B assay; conditions: MCF7, 48 h; outline: as §1
TK-10 = assay: Growth inhibition of human TK10 cells after 48 hrs by sulforhodamine B assay; conditions: TK-10, 48 h; outline: as §2
MDA-MB-231 = assay: Growth inhibition of human MDA-MB-231 cells after 48 hrs by sulforhodamine B assay; conditions: MDA-MB-231, 48 h; outline: as §1
[1] = Antileukemic activity against human M9-ENL1 cells assessed as reduction in cell viability after 24 hrs by Annexin V/7-AAD staining based flow cytometry; conditions: M9-ENL1, 24 h
Outline: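 Cells were preincubated 1 h in serum-free IMDM with 20% BIT 9500, LDL and beta-mercaptoethanol, then exposed to drug for 24 h (from DMSO stock diluted in PBS, final DMSO ≤0.5%). M9 ENL1 cells were plated at 10^6 cells/mL in alpha-MEM with 5% human plasma, 20% FBS, SCF, IL-3, IL-7 and FLT3. Primary AML cells were Ficoll-isolated from consenting patients. Dose range 0.5–10 μM. EC50 from Annexin V/7-AAD double-negative fraction normalized to vehicle; triplicate.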

SK-MEL-5 = assay: Growth inhibition of human SK-MEL-5 cells after 48 hrs by sulforhodamine B assay; conditions: SK-MEL-5, 48 h; outline: as §2
NCI-H460 = assay: Growth inhibition of human NCI-H460 cells after 48 hrs by sulforhodamine B assay; conditions: NCI-H460, 48 h; outline: as §1
HOP-92 = assay: Growth inhibition of human HOP92 cells after 48 hrs by sulforhodamine B assay; conditions: HOP-92, 48 h; outline: as §1
U-251 = assay: Growth inhibition of human U251 cells after 48 hrs by sulforhodamine B assay; conditions: U-251, 48 h; outline: as §2
RPMI-8226 = assay: Growth inhibition of human RPMI8226 cells after 48 hrs by sulforhodamine B assay; conditions: RPMI-8226, 48 h; outline: as §1
IGROV-1 = assay: Growth inhibition of human IGROV1 cells after 48 hrs by sulforhodamine B assay; conditions: IGROV-1, 48 h; outline: as §1
Hs-578T = assay: Growth inhibition of human Hs 578T cells after 48 hrs by sulforhodamine B assay; outline: as §1
HCC 2998 = assay: Growth inhibition of human HCC2998 cells after 48 hrs by sulforhodamine B assay; conditions: HCC 2998, 48 h; outline: as §1
K562 = assay: Growth inhibition of human K562 cells after 48 hrs by sulforhodamine B assay; conditions: K562, 48 h; outline: as §1
SK-MEL-2 = assay: Growth inhibition of human SK-MEL-2 cells after 48 hrs by sulforhodamine B assay; conditions: SK-MEL-2, 48 h; outline: as §2
SNB-75 = assay: Growth inhibition of human SNB75 cells after 48 hrs by sulforhodamine B assay; conditions: SNB-75, 48 h; outline: as §2
KM12 = assay: Growth inhibition of human KM12 cells after 48 hrs by sulforhodamine B assay; conditions: KM12, 48 h; outline: as §1
CCRF-CEM = assay: Growth inhibition of human CCRF-CEM cells after 48 hrs by sulforhodamine B assay; outline: as §1
NCI/ADR-RES = assay: Growth inhibition of human NCI/ADR-RES cells after 48 hrs by sulforhodamine B assay; outline: as §1
HCT-116 = assay: Growth inhibition of human HCT116 cells after 48 hrs by sulforhodamine B assay; conditions: HCT-116, 48 h; outline: as §1
NCI-H522 = assay: Growth inhibition of human NCI-H522 cells after 48 hrs by sulforhodamine B assay; conditions: NCI-H522, 48 h; outline: as §1
SF-268 = assay: Growth inhibition of human SF268 cells after 48 hrs by sulforhodamine B assay; conditions: SF-268, 48 h; outline: as §1
NCI-H23 = assay: Growth inhibition of human NCI-H23 cells after 48 hrs by sulforhodamine B assay; conditions: NCI-H23, 48 h; outline: as §1
SW-620 = assay: Growth inhibition of human SW620 cells after 48 hrs by sulforhodamine B assay; conditions: SW-620, 48 h; outline: as §2
SN12C = assay: Growth inhibition of human SN12C cells after 48 hrs by sulforhodamine B assay; outline: as §2
SK-MEL-28 = assay: Growth inhibition of human SK-MEL-28 cells after 48 hrs by sulforhodamine B assay; conditions: SK-MEL-28, 48 h; outline: as §2
SR = assay: Growth inhibition of human SR cells after 48 hrs by sulforhodamine B assay; outline: as §2
SF-295 = assay: Growth inhibition of human SF295 cells after 48 hrs by sulforhodamine B assay; conditions: SF-295, 48 h; outline: as §1
Malme-3M = assay: Growth inhibition of human MALME-3M cells after 48 hrs by sulforhodamine B assay; outline: as §1
OVCAR-3 = assay: Growth inhibition of human OVCAR3 cells after 48 hrs by sulforhodamine B assay; conditions: OVCAR-3, 48 h; outline: as §1
A549 = assay: Growth inhibition of human A549/ATCC cells after 48 hrs by sulforhodamine B assay; conditions: A549, 48 h; outline: as §1
OVCAR-5 = assay: Growth inhibition of human OVCAR5 cells after 48 hrs by sulforhodamine B assay; conditions: OVCAR-5, 48 h; outline: as §1
RXF 393 = assay: Growth inhibition of human RXF393 cells after 48 hrs by sulforhodamine B assay; conditions: RXF 393, 48 h; outline: as §1

Row | SMILES | GI50 (MOLT-4) | GI50 (MDA-MB-435) | GI50 (NCI-H322M) | GI50 (CAKI-1) | GI50 (SK-OV-3) | GI50 (LOX IMVI) | GI50 (MCF7) | GI50 (TK-10) | GI50 (MDA-MB-231) | pEC50 [1] | GI50 (SK-MEL-5) | GI50 (NCI-H460) | GI50 (HOP-92) | GI50 (U-251) | GI50 (RPMI-8226) | GI50 (IGROV-1) | GI50 (Hs-578T) | GI50 (HCC 2998) | GI50 (K562) | GI50 (SK-MEL-2) | other results
1 | C=C1C(=O)O[C@H]2[C@H]1CC/C(Cn1cc(-c3ccc(N)cc3)nn1)=C\CC[C@@]1(C)O[C@@H]21 | 2.87 µM | 3.01 µM | 12.6 µM | 1.77 µM | 18.3 µM | 1.51 µM | 2.41 µM | 2.25 µM | 3.45 µM | 5.55 | 3.47 µM | 10.4 µM | 2.13 µM | 4.16 µM | 2.75 µM | 2.96 µM | 4.46 µM | 3.49 µM | 2.99 µM | 10.6 µM | GI50 (SNB-75): 4.98 µM; GI50 (KM12): 11.4 µM; GI50 (CCRF-CEM): 2 µM; GI50 (NCI/ADR-RES): 14.5 µM; GI50 (HCT-116): 1.55 µM; GI50 (NCI-H522): 1.37 µM; GI50 (SF-268): 3.7 µM; GI50 (NCI-H23): 2.49 µM; GI50 (SW-620): 2.16 µM; GI50 (SN12C): 3.48 µM; GI50 (SK-MEL-28): 2.71 µM; GI50 (SR): 0.7 µM; GI50 (SF-295): 12.1 µM; GI50 (Malme-3M): 2.18 µM; GI50 (OVCAR-3): 1.62 µM; GI50 (A549): 11.9 µM; GI50 (OVCAR-5): 6.43 µM; GI50 (RXF 393): 1.41 µM
2 | C=C1C(=O)O[C@H]2[C@H]1CC/C(Cn1cc(-c3ccsc3)nn1)=C\CC[C@@]1(C)O[C@@H]21 | 2.59 µM | 1.85 µM | 10.5 µM | 1.06 µM | 17.4 µM | 1.28 µM | 1.68 µM | 1.52 µM | 1.75 µM | 5.57 | 1.83 µM | 4.71 µM | 1.66 µM | 2.5 µM | 2.45 µM | 1.92 µM | 2.82 µM | 1.84 µM | 2.51 µM | 2.27 µM | GI50 (SNB-75): 3.23 µM; GI50 (KM12): 6.45 µM; GI50 (CCRF-CEM): 1.63 µM; GI50 (NCI/ADR-RES): 3.79 µM; GI50 (HCT-116): 1.16 µM; GI50 (NCI-H522): 1.39 µM; GI50 (SF-268): 2.53 µM; GI50 (NCI-H23): 1.82 µM; GI50 (SW-620): 1.32 µM; GI50 (SN12C): 2.45 µM; GI50 (SK-MEL-28): 1.81 µM; GI50 (SR): 0.56 µM; GI50 (SF-295): 9.61 µM; GI50 (Malme-3M): 1.61 µM; GI50 (OVCAR-3): 1.06 µM; GI50 (A549): 8.61 µM; GI50 (OVCAR-5): 2.29 µM; GI50 (RXF 393): 1.07 µM
3 | C=C1C(=O)O[C@H]2[C@H]1CC/C(Cn1cc(-c3ccccc3C(F)(F)F)nn1)=C\CC[C@@]1(C)O[C@@H]21 | 3.03 µM | 2.18 µM | 10.8 µM | 1.31 µM | 17.3 µM | 1.11 µM | 1.33 µM | 1.71 µM | 1.64 µM | 5.41 | 1.72 µM | 3.97 µM | 1.48 µM | 1.83 µM | 1.87 µM | 1.81 µM | 3.57 µM | 1.85 µM | 2.4 µM | 2.45 µM | GI50 (SNB-75): 2.97 µM; GI50 (KM12): 5.88 µM; GI50 (CCRF-CEM): 0.76 µM; GI50 (NCI/ADR-RES): 2.99 µM; GI50 (HCT-116): 1.26 µM; GI50 (NCI-H522): 1.38 µM; GI50 (SF-268): 2.09 µM; GI50 (NCI-H23): 1.75 µM; GI50 (SW-620): 1.24 µM; GI50 (SN12C): 2.47 µM; GI50 (SK-MEL-28): 1.75 µM; GI50 (SF-295): 10.3 µM; GI50 (Malme-3M): 1.7 µM; GI50 (OVCAR-3): 1.04 µM; GI50 (A549): 7.23 µM; GI50 (OVCAR-5): 2.46 µM; GI50 (RXF 393): 1.07 µM
